# MEKK3 PB1 HTS = modulators (inhibitors or enhancers) of MEK5 binding to human MEKK3 PB1 domain; Q99759; bead-based flow cytometry, Alexa488-MEK5 binding to MEKK3; actives lie on both sides; 0 = blocked by unlabeled MEK5, 100 = vehicle; binding response (% of control), % at 10 µM; 1.4% of 290,000 active; AID 1529;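 active = binding response more than 3 SD above or below the average of its plate-row segment, actives on both sides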;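 also: Alexa488 bead fluorescence after subtracting the streptavidin-only scavenger bead signal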
# MEKK2 WT-MEK5 = raises or lowers MEK5 binding to wildtype human MEKK2 PB1 domain; binding response (% of control), % at 10 µM; 1.1% of 290,000 active; Q9Y2U5; AID 1531; bead flow cytometry, Alexa488-MEK5 binding to MEKK2 WT; actives lie on both sides; in the data active = binding response below about 67% or above about 130%
# GSK3B inh = inhibitors of human GSK3beta kinase; P49841; GST-GSK3beta kinase, ADP-Glo luminescence, 60 min; hits give low values; activity score (negative = inhibition), % at 10 µM; 0.038% of 300,000 active;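 active = more than half of replicate wells score below -50%, meaning over 50% inhibition versus plate controls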;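 also: 0% = median DMSO wells and -100% = median GW8510 positive control wells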
#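 Test system: GST-fused GSK3beta enzyme, cell-free | Quantity: 1.6 ng GST-GSK3beta enzyme per well | Reagent: 25 µM ATP with peptide substrate | Schedule: 60 min enzyme reaction, room temperature | Signal: Luminescent ADP-Glo measurement of ADP formed | Read-out basis: Score relative to plate controls | Control set: DMSO and 20 µM GW8510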
# STK33 kinase inh = blocks human STK33 kinase activity; purified STK33, MBP phosphorylation, ADP-Glo luminescence; inhibition, % at 10 µM; AID 2661; 0.073% of 320,000 active; Q9BYT3;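 active = inhibition at or above 25%, using the most active replicate where run in duplicate; inactive = inhibition below 25%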
# MEKK2 mut-MEK5 = signal of MEK5 binding to mutant human MEKK2 PB1 domain | 0.35% of 290,000 active | bead flow cytometry, Alexa488-MEK5 binding to MEKK2 mutant | percent response, % at 10 µM; in the data active = percent response above about 24%, passing the limit was not always enough
# GSK3A inh = human GSK-3 alpha kinase inhibition | P49840 | ADP-Glo luminescence, 60 min | inhibition, % at 10 µM | 0.1% of 320,000 active | AID 2650;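 active = more than half of replicates show inhibition above 20%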;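 also: GST-tagged GSK-3 alpha with peptide substrate and 25 µM ATP; 0% = DMSO neutral wells and 100% = GW8510 positive control wells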
# Target sequence (P49840 whole entry, looked up): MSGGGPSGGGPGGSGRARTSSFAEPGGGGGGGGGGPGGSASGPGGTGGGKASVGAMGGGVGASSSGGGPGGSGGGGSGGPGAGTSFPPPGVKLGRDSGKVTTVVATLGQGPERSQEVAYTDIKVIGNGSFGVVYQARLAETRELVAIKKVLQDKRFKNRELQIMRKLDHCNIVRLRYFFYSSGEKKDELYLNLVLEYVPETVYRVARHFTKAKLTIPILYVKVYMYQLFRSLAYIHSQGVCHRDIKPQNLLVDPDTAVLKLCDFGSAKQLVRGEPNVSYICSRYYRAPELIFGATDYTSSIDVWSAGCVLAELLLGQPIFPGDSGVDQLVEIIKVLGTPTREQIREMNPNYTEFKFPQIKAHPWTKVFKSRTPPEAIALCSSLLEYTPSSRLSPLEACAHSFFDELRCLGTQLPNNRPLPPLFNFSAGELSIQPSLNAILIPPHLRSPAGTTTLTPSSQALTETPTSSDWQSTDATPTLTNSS
# MEKK2wt confirm = raises or lowers MEK5 binding to wildtype human MEKK2, retest. binding response (% of control), % at 10 µM. shares compounds with MEKK3 PB1 HTS. 2.4% of 5,900 active. bead flow cytometry, Alexa488-MEK5 binding to MEKK2 WT; actives lie on both sides; in the data active = binding response below about 16% or above about 210%; inactive = in between
# MEKK2mut-MEK5 = signal of MEK5 binding to mutant human MEKK2, retest; shares compounds with MEKK3 PB1 HTS; bead flow cytometry, Alexa488-MEK5 binding to MEKK2 mutant; percent response, % at 10 µM; 2% of 5,900 active; AID 1893; in the data active = percent response mostly above about 71%, no sharp cut-off; inactive = mostly below about 38%;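 also: higher means compound restores mutant binding toward wildtype level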
# MEKK3 confirm = MEKK3-MEK5 PB1 inhibition, single concentration confirmation; shares compounds with MEKK3 PB1 HTS; bead flow cytometry, Alexa488-MEK5 binding to MEKK3; hits give low values; binding response (% of control), % at 10 µM; 1.8% of 5,900 active; AID 1894;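 active = binding response below 72% of control, or above a set upper limit, though filed actives all read lower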;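 also: 100% = DMSO only wells and 0% = binding blocked by excess unlabeled MEK5; lower values mean stronger disruption of MEK5 binding to MEKK3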
# Active calls of the source: *; . = no result shown; [ ] = remark or other dose. This is a sample that favours compounds with a hit; in the whole collection about 2.1% have one here.
SMILES,MEKK3 PB1 HTS,MEKK2 WT-MEK5,GSK3B inh,STK33 kinase inh,MEKK2 mut-MEK5,GSK3A inh,MEKK2wt confirm,MEKK2mut-MEK5,MEKK3 confirm
CC(C)(C)NC(=O)[C@H]1CC[C@H]2[C@@H]3CC[C@H]4NC(=O)C=C[C@]4(C)[C@H]3CC[C@]12C,107,111,3,-2,4,-1,.,.,.
COc1ccc(-c2csc(N(CCCN(C)C)C(=O)c3ccccc3F)n2)cc1,99,127,2,0,16,-3,.,.,.
COCCn1c(SCc2ccc(Cl)cc2)nc2c1c(=O)[nH]c(=O)n2C,.,.,1,-1,.,-3,.,.,.
Nc1cc(Nc2ccc(Br)cc2)nc(N)n1,100,102,-2,0,5,1,.,.,.
CCN1CCN(Cc2ccc(NC(=O)c3cc(NC(=O)c4cnnc5ccccc45)cc(OC)c3)cc2C(F)(F)F)CC1,107,142*,-1,-1,21,-1,143,15,99
O=C(O)CCNC(=O)c1ccc(N=Nc2ccc(O)c(C(=O)O)c2)cc1,88,89,1,.,.,.,.,.,.
Cc1ccc2c(c1)C1NC(=S)NC(C)(O2)C1C(=O)Nc1ccc(Cl)cc1 (stereo not given),146*,102,-2,1,0,2,104,3,108
CCCc1cc(=O)[nH]c(SCc2cc(C(=O)OC)c(C)o2)n1,2.0*[inhibitor],3.0*[inhibitor],1,-1,-16,1,99,-2,101
CCOC(=O)C1=C(CC)Nc2ccccc2N=C1NC(=O)c1cc(C)on1,.,.,.,0,.,0,.,.,.
COc1ccc(C2c3ccc(O)cc3Oc3ncn(CCN4CCOCC4)c(=N)c32)cc1 (stereo not given),93,97,-2,-2,-14,-2,.,.,.
CCOC(=O)C1=C2NC(=O)c3ccccc3N2C(=O)C1,89,91,-4,0,-3,-3,.,.,.
CCOc1ccc(S(=O)(=O)N2CCCC(C(=O)NCc3cccnc3)C2)cc1Cl (stereo not given),101,98,0,-1,-2,-10,.,.,.
CCOc1ccc(C(C#N)N2CCOCC2)cc1OC (stereo not given),2.0*[inhibitor],2.0*[inhibitor],1,0,-21,-1,103,-2,104
CCN(CC)Cc1c(C(=O)N/N=C/c2cccnc2)nnn1-c1nonc1N,97,94,0,-1,-9,53*,.,.,.
C#CCOCCOCCOCCNc1nc(N2CCN(C(=O)[C@H](CCCCN)n3cc(C(N)CO)nn3)CC2)nc(N2CCN(C(=O)[C@H](CCC(=O)O)n3cc(C(N)CC(C)C)nn3)CC2)n1 (stereo not given in full),81,68,0,.,2,.,.,.,.
Cc1ccn(S(=O)(=O)c2ccc(N3CCCC3=O)cc2)n1,101,103,0,-1,-4,-1,.,.,.
Cc1onc(-c2ccccc2Cl)c1C(=O)NCCn1c(C)cc2ccccc21,71*[inhibitor],.,0,1,-31,0,98,-7,98
OC(CN1CCN(c2ccccn2)CC1)Cn1c2ccc(Cl)cc2c2cc(Cl)ccc21 (stereo not given),111,137*,-4,-1,13,-1,132,15,106
CC1CCCC(NC(=O)Cc2ccc(Br)cc2)C1C (stereo not given),131*,101,-4,-1,8,-2,99,2,102
C=CCNC(=O)COC(=O)/C=C/c1cccs1,95,95,2,3,-3,-5,.,.,.
O=C1CCc2cc(S(=O)(=O)NCc3ccc(F)cc3)cc3c2N1CC3,.,.,1,.,.,.,.,.,.
FC(F)(F)c1cc(-c2ccccc2)nc(NCc2cccnc2)n1,1.0*[inhibitor],-1.0*[inhibitor],-3,0,-10,4,97,-7,99
COc1ccc2c(c1)nc(SCC(=O)C(C)(C)C)n2C,102,105,2,1,6,-2,.,.,.
O=C(CCNC(=O)c1ccccc1)Nc1ccc(F)c(Cl)c1,138*,108,2,0,1,1,103,5,102
Cc1ccc(NC(=O)c2ccc(NCCc3ccccc3)c([N+](=O)[O-])c2)cc1F,107,5.0*[inhibitor],1,-2,5,-2,119,7,109
SMILES,MEKK3 PB1 HTS,MEKK2 WT-MEK5,GSK3B inh,STK33 kinase inh,MEKK2 mut-MEK5,GSK3A inh,MEKK2wt confirm,MEKK2mut-MEK5,MEKK3 confirm
CN(C)CCCN(C(=O)COc1ccc(Cl)cc1)c1nc2cc3c(cc2s1)OCCO3,.,.,-2,0,.,-1,.,.,.
CC1=C(CO)C(=O)OC([C@@H](C)C2CC[C@H]3C4C[C@H]5O[C@]56[C@@H](O)C=CC(=O)[C@]6(C)C4CC[C@]23C)C1 (stereo not given in full),105,103,-3,6,3,-1,.,.,.
COc1ccc(OCCC(=O)N2CCN(C)CC2)cc1,114,113,-4,0,25*,1,103,0,102
CN(c1ccc(F)cc1)S(=O)(=O)c1ccc(Cl)c(C(=O)Nc2ccc3c(c2)CCC3)c1,134*,111,-1,0,1,-5,104,-5,101
CCOC(=O)N1CCN(Cc2nc3cc(NC(=O)c4ccco4)ccc3n2C)CC1,96,96,-5,5,7,1,.,.,.
Cc1cccc(C(=O)N2CCN(c3ncnc4c3cnn4-c3ccccc3)CC2)c1,106,100,-1,0,24*,0,97,-2,100
Cc1cccc(OCc2nnc(SCC(=O)NCCc3ccccc3)o2)c1,90,-7.0*[inhibitor],0,-1,-35,-2,104,-1,103
COc1cccc(C2=CC(c3cc(OC)ccc3OC)n3nnnc3N2)c1 (stereo not given),.,.,0,-1,.,-1,.,.,.
Cn1ncc(Br)c1C(=O)NC1CCCCCC1,99,102,2,-1,0,.,.,.,.
C=CCc1cccc(/C=N/NC(=O)c2ccc3nc[nH]c3c2)c1O,103,109,-2,2,10,0,.,.,.
COc1ccc2cc3c(N)nn(C(=O)c4ccccc4[N+](=O)[O-])c3nc2c1,72*[inhibitor],98,1,0,-1,10,95,-3,97
CC12CC(c3ccccc3O1)C(C(=O)NCc1ccccc1)C(=O)N2 (stereo not given),81*[inhibitor],87,-2,-1,-6,-1,82,-10,87
COc1ccc(C2CC(c3ccccc3)=NN2S(=O)(=O)c2ccccc2)cc1 (stereo not given),20*[inhibitor],103,-3,1,50,2,91,-17,85
C/C(=N/Nc1ccc([N+](=O)[O-])cc1)c1ccc(C)cc1C,112,148*,0,-1,8,-1,110,4,109
